According to publication PMC3505964 (Nucleic Acids Research, 2012):

Legend:
[1] = tested on: avian myeloblastosis virus reverse transcriptase (AMV-RT); test: PAGE analysis of primer extension reactions, AMV-RT; assay type: biochemical; conditions: single dNTPs
[2] = molecular target: T1, human DNA polymerase β (Homo sapiens, UniProt P06746); test: PAGE analysis of primer extension reactions, pol β; assay type: biochemical
[3] = molecular target: T1, human DNA polymerase β; test: MALDI-TOF analysis of primer extension products, pol β; assay type: biochemical; conditions: 1 mM each dNTP, 19-mer and 20-mer products
How it was run: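 Unlabelled 16-mer primer (10 pmol) annealed to a 25-mer template (20 pmol; 2′-O-methylguanosine or 8-nitro-2′-O-methylguanosine) at 70°C for 20 min, then room temperature for 15 min. Final pol β was 750 nM, with 1 mM each dNTP. Incubated 37°C for 60 min, stopped at 90°C for 5 min. Desalted on C18 tips (0.1 M TEAA pH 7.0), eluted in 3-HPA/ammonium citrate matrix. Products assigned by calculated m/z against a 20-mer standard mix.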

[4] = tested on: avian myeloblastosis virus reverse transcriptase (AMV-RT); test: MALDI-TOF analysis of primer extension products, AMV-RT; assay type: biochemical; conditions: 1 mM each dNTP, 20-mer products
[5] = cited from earlier work
[6] = pKa determination from pH-dependent UV absorption; assay type: physicochemical; conditions: 25 °C; for pKa (deprotonation at N1): free nucleoside
[7] = free nucleoside; cited from earlier work

Molecule: 5′-TCANCATTGGGAGTCGACATAGCGC–3′ [8-nitroG template]
- single dNTP most preferentially inserted [1]: dATP
- dCTP incorporation, level relative to the control ([2]; single dCTP): < 20%
- increase of dTTP incorporation relative to control ([2]; single dTTP, from a low level): around 2 fold

Molecule: 5′-TCANCATTGGGAGTCGACATAGCGC–3′ [control template]
- nucleotide incorporated opposite X in extended products [3]: only dC
- nucleotide incorporated opposite X in extended products [4]: predominantly dC

Molecule: Nc1nc2c(nc([N+](=O)[O-])n2C2OC(CO)C(O)C2F)c(=O)[nH]1 (centres unmarked) [2′-fluoro, reference compound]
- half-life (depurination) ([5]; pH 7.4): 72 days

Molecule: Nc1nc2c(nc([N+](=O)[O-])n2[C@@H]2O[C@H](CO)[C@@H](O)[C@H]2O)c(=O)[nH]1 [Compound 6a, 8-Nitroguanosine]
- half-life (hydrolytic stability) ([5]; pH 7 and 37°C, ref one published study): 0.21 days
- pKa (deprotonation at N1) [6]: 8.4

Molecule: CO[C@@H]1[C@H](O)[C@@H](CO)O[C@H]1n1c([N+](=O)[O-])nc2c(=O)[nH]c(N)nc21 [Compound 6b, 8-Nitro-2′-O-methylguanosine]
- pKa (deprotonation at N1) [6]: 8.3

Molecule: Nc1nc2c(ncn2[C@@H]2O[C@H](CO)[C@@H](O)[C@H]2O)c(=O)[nH]1 [guanosine]
- pKa [7]: 9.4

Molecule: GCGTACG**CATGCG [ODN4]
- pKa of 8-nitro-2′-O-methylguanosine within the single-stranded oligonucleotide ([6]; single-stranded ODN GCGTACG**CATGCG): 9.1
